Where a SMILES comes first, the peptide text is derived from it. Where no end group is shown, it is not given here. [ ]: non-standard residue; d: D form. pS = N[C@@H](COP(=O)(O)O)C(=O)O
Key:
[1] = target: T1, TAZ2 domain of CBP (residues 1764–1855) (Mus musculus, UniProt P45481); experiment: Fluorescence anisotropy competition with Alexa594-labeled E7; type: binding; details: ratio of fluorescence anisotropy competition KDs
T1 sequence (P45481 1764-1855): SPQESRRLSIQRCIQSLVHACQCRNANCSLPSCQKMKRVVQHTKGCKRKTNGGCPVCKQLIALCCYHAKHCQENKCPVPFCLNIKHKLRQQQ
Procedure, shortened: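 Tracer: Alexa Fluor 594-labelled E7(1–51) C24A/A50C (dye at position 50), 20 nM, in 20 mM Tris, 50 mM NaCl, 1 mM DTT, pH 7.0. It was pre-bound to 0.8 μM TAZ2 (>90% saturation). Unlabelled E7 peptides were titrated in and the anisotropy decrease read at 590/617 nm. Apparent KD came from a competition fit using the tracer KD from direct TAZ2 titration.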

TAZ2 = details: doubly-phosphorylated peptide; fluorescence anisotropy and NMR spectroscopy; cited from earlier work

CC(C)C[C@H](NC(=O)[C@H](CCC(N)=O)NC(=O)[C@H](CCC(=O)O)NC(=O)[C@H](Cc1ccc(O)cc1)NC(=O)[C@H](CS)NC(=O)[C@H](Cc1ccc(O)cc1)NC(=O)[C@H](CC(C)C)NC(=O)[C@H](CC(=O)O)NC(=O)[C@@H](NC(=O)[C@@H](NC(=O)[C@@H](N)CCC(=O)O)[C@@H](C)O)[C@@H](C)O)C(=O)N[C@@H](CC(N)=O)C(=O)N[C@@H](CC(=O)O)C(=O)N[C@@H](CO)C(=O)N[C@@H](CO)C(=O)N[C@@H](CCC(=O)O)C(=O)N[C@@H](CCC(=O)O)C(=O)N[C@@H](CCC(=O)O)C(=O)N[C@@H](CC(=O)O)C(=O)N[C@@H](CCC(=O)O)C(=O)O [CR2(18–37)] (H-ETTDLYCYEQLNDSSEEEDE-OH)
KD of CR2 relative to the preceding CR1 motif (stronger) [1]: seven-fold

ppE7(1–51): doubly-phosphorylated (S31, S32) HPV16 E7(1–51) peptide (MHGDTPTLHEYMLDLQPETTDLYCYEQLND[pS][pS]EEEDEIDGPAGQAEPDRAH)
binding affinity for TAZ2 (TAZ2): low nanomolar range
